Measured values from PMC12525009 (The Febs Journal, 2025).

Tests used:
Assay type in all cases: binding
[1] = target: T1, MsrQ (Escherichia coli, UniProt P76343); test: quinone extraction of purified protein, HPLC-ECD-MS; conditions: co-purified from E. coli; per holoprotein (heme content); pH 7.6, LMNG
T1 sequence (P76343 1-211): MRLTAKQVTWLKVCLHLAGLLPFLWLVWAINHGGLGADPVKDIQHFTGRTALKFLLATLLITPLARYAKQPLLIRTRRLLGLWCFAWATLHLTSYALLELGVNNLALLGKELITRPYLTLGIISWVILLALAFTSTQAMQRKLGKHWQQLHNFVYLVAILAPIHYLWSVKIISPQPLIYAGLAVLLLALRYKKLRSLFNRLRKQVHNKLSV
Method in brief: (§1)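 Ni-NTA-purified MsrQ, in 50 mM Tris/HCl pH 7.6 with 0.004% LMNG, was quantified by heme content (pyridine hemochromogen, 556 nm). Quinones were extracted from […] protein with methanol/KCl, using 80 pmol UQ10 as internal standard. Two petroleum ether extractions were pooled, dried under N2 and taken up in ethanol. Fractions equal to 5 and 20 μg protein were run on HPLC-ECD-MS (m/z 500–900). MK8 was quantified against an MK7 curve (2–100 pmol) and UQ8 against a UQ10 standard.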

[2] = target: T1, MsrQ; test: HPLC of flavin released by heat denaturation of purified protein; conditions: co-purified; 1 μM holoprotein (heme content)
[3] = target: T1, MsrQ; test: quinone extraction of purified protein, HPLC-ECD-MS; conditions: co-purified from E. coli; per holoprotein (heme content); pH 7.6, LMNG; remark: listed apart in the source
Method in brief: as §1

COC1=C(OC)C(=O)C(C/C=C(\C)CC/C=C(\C)CC/C=C(\C)CC/C=C(\C)CC/C=C(\C)CC/C=C(\C)CC/C=C(\C)CCC=C(C)C)=C(C)C1=O [UQ8]
UQ8/MsrQ ^b , ^c [1]: 0.45 ± 0.06 mol UQ8 per mol MsrQ

Cc1cc2nc3c(=O)[nH]c(=O)nc-3n(C[C@H](O)[C@H](O)[C@H](O)COP(=O)(O)O)c2cc1C [FMN]
FMN concentration in 1 μM MsrQ [2]: 0.90 µM

CC(C)=CCC/C(C)=C/CC/C(C)=C/CC/C(C)=C/CC/C(C)=C/CC/C(C)=C/CC/C(C)=C/CC/C(C)=C/CC1=C(C)C(=O)c2ccccc2C1=O [MK8]
MK8/MsrQ ^b , ^d [3]: 0.090 ± 0.020 mol MK8 per mol MsrQ
